Results published in ChEMBL document CHEMBL1129751, “2-Iminopiperidine and other 2-iminoazaheterocycles as potent inhibitors of human nitric oxide synthase isoforms” (J Med Chem, 1996).

Tests used:
[1] = target: T1, Nitric oxide synthase 3 (Homo sapiens, UniProt P29474); assay: Inhibitory activity against human Endothelial nitric oxide synthase
T1 sequence (P29474 whole entry): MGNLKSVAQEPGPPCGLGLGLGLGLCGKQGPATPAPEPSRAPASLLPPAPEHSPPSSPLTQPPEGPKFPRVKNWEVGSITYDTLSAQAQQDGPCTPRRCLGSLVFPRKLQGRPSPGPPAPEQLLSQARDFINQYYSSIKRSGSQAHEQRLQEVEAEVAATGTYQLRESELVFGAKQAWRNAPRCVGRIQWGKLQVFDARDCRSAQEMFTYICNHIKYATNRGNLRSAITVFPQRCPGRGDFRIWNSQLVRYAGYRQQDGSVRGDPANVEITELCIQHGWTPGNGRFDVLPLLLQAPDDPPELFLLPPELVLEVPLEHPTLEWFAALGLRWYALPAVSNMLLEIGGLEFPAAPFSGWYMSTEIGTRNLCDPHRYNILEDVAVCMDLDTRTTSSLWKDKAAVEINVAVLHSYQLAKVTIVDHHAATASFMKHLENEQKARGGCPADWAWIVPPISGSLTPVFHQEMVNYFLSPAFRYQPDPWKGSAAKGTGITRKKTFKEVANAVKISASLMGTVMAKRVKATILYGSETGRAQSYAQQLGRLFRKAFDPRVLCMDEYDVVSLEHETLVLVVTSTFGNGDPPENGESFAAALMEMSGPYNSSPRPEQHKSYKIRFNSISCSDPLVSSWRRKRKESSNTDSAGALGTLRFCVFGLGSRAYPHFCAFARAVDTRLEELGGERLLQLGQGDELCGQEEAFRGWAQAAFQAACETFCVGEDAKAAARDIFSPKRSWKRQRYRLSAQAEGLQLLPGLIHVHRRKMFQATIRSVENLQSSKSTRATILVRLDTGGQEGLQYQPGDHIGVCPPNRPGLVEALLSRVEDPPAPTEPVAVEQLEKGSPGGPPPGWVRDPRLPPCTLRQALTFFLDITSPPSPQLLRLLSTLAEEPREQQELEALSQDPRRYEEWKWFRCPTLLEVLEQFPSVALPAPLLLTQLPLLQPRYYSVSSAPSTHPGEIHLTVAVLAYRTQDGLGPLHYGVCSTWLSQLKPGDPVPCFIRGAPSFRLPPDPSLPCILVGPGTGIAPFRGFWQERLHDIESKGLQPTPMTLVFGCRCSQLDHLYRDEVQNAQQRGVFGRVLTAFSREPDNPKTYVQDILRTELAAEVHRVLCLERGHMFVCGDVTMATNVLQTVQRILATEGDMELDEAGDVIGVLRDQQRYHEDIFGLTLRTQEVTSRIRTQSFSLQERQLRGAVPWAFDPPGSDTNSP
Outline: (§1)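 Recombinant human enzymes expressed in Sf9 cells by baculovirus and partially purified on DEAE-Sepharose from soluble extracts. Assay in 50 mM Tris pH 7.6 with BSA, DTT, CaCl2, FAD, tetrahydrobiopterin, NADPH, 30 µM final L-arginine with L-[2,3-3H]arginine. Endothelial form also given 40 nM calmodulin. 15 min at 37 °C, stopped with EGTA buffer. [3H]citrulline isolated on cation exchange and counted. IC50 from eight concentrations, at least duplicate.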

[2] = target: Nitric oxide synthase, inducible (Homo sapiens, UniProt P35228); assay: Inhibitory activity against human inducible nitric oxide synthase; outline: as §1
Chain of Nitric oxide synthase, inducible (P35228 whole entry): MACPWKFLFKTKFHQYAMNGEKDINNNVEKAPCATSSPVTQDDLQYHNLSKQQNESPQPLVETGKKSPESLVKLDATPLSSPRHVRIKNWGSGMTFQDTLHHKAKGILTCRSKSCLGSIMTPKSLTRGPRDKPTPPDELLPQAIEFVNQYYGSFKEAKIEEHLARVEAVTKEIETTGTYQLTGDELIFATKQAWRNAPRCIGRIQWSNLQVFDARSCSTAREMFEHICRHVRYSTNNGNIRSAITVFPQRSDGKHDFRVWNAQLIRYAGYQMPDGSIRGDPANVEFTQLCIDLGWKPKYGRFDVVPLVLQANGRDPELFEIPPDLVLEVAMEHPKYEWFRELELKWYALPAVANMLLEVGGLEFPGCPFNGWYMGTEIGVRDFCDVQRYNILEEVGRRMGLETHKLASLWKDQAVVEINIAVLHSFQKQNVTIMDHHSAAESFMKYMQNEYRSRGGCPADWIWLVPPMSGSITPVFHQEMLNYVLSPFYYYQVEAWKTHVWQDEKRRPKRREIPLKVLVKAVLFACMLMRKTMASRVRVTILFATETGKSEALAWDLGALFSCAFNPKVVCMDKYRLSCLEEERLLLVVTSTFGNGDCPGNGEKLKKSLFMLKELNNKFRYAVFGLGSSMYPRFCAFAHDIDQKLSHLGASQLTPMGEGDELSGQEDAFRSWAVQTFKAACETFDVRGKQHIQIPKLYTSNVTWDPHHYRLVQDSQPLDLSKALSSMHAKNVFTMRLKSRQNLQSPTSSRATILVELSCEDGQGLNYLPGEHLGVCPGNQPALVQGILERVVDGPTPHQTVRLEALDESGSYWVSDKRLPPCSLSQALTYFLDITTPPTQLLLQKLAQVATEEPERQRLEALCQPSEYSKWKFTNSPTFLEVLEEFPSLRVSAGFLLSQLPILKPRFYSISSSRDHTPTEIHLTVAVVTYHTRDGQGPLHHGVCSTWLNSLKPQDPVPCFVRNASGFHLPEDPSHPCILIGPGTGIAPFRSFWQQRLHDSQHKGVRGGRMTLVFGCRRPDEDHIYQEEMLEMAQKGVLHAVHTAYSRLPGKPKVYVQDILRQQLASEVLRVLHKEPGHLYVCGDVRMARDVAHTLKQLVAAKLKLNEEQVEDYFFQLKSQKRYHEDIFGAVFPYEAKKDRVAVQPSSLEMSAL

[3] = target: Nitric oxide synthase 1 (Homo sapiens, UniProt P29475); assay: Inhibitory activity against human Neuronal nitric oxide synthase
Chain of Nitric oxide synthase 1 (P29475 whole entry): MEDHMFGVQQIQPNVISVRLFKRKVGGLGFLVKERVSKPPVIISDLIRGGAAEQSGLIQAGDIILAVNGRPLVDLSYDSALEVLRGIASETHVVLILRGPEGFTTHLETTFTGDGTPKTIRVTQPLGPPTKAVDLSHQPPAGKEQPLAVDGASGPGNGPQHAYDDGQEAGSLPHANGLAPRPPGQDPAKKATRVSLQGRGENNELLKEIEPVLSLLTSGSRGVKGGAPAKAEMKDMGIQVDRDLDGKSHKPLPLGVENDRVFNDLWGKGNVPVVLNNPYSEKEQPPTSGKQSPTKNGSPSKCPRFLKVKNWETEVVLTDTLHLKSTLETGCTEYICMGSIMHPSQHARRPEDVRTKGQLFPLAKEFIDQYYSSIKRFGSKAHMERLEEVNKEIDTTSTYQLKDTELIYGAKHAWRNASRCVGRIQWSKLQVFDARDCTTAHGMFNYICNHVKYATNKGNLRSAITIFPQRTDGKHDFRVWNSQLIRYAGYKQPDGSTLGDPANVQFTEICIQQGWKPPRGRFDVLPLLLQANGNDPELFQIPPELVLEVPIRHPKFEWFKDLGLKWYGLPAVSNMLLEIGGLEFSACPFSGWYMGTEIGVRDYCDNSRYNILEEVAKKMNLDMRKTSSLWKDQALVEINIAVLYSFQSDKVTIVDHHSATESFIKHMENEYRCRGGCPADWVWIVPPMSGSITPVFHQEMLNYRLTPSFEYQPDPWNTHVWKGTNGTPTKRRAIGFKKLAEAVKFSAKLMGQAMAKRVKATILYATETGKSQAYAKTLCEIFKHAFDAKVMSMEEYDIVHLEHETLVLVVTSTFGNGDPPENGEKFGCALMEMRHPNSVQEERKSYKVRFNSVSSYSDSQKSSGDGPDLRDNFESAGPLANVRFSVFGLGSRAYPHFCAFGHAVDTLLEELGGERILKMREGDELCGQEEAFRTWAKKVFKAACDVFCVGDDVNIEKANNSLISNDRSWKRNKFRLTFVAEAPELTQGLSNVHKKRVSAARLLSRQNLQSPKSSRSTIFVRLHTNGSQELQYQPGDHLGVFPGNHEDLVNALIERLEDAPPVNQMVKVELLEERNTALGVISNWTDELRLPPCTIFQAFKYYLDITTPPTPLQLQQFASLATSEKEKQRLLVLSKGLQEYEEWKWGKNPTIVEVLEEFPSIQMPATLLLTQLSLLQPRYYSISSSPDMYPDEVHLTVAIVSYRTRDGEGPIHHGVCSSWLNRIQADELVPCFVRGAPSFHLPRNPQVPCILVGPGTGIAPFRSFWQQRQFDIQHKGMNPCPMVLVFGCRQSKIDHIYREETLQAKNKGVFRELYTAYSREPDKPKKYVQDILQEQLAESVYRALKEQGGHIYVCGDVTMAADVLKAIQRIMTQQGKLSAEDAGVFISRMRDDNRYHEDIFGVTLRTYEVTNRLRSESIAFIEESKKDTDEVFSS

[4] = Selectivity is defined as the ratio of the IC50(hecNOS) to IC50(hiNOS)
Outline: (§2)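 Ratio of IC50 for the endothelial or neuronal isoform to IC50 for the inducible isoform. All three recombinant human enzymes were assayed by [3H]arginine-to-[3H]citrulline conversion at 30 µM final L-arginine, 37 °C for 15 min. Both constitutive isoforms had 40 nM calmodulin. Each compound tested at eight concentrations.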

[5] = Selectivity is defined as the ratio of the IC50(hncNOS) to IC50(hiNOS); outline: as §2

| IC50 [1] [µM] | IC50 [2] [µM] | IC50 [3] [µM] | Selectivity [4] | Selectivity [5] | Structure (SMILES) |
| --- | --- | --- | --- | --- | --- |
| 4.7 | 1 | – | – | – | N=C1CCCCN1 |
| 59 | 10 | 10 | – | – | NC1=NCCCCCC1 |
| 138 | 4.6 | 61 | 30 | 13 | CC(=N)NCCCC[C@H](N)C(=O)O [L-NIL] |
| – | – | – | 5.9 | 1 | N/C1=N/CCCCCC1 |
| 90 | 9.8 | 6.8 | – | – | N=C1CCCCCCCN1 |
| 8.2 | 1.8 | 3.7 | 4.6 | 2.1 | NC1=NCCCO1 |
| 16 | 2 | 3.5 | 8 | 1.8 | NC1=NCCCCC1 |
| 93 | 26 | 20 | 3.6 | 0.8 | NC1=NCCC1 |
| 7.1 | 2.9 | 3.2 | 2.4 | 1.1 | NC1=NCCCS1 |
| 87 | 25 | 17 | 3.5 | 0.7 | NC1=NCCCN1 |
| – | – | – | 9.2 | 0.7 | N/C1=N/CCCCCCC1 |
